Results published in ChEMBL document CHEMBL1134977, “Design and synthesis of ethyl pyrrolidine-5,5-trans-lactams as inhibitors of hepatitis C virus NS3/4A protease” (Bioorg Med Chem Lett, 2002).
Residues, ends and D or L forms follow the SMILES beside them. *: point of attachment. X1 = CCC1C(=O)N(S(C)(=O)=O)[C@H]2CCN(*)[C@H]12

What was measured:
[1] = biological target: T1, Hepatitis C virus serine protease, NS3/NS4A (Hepatitis C virus, UniProt A3EZI9+D2K2A8); assay: Inhibitory concentration against hepatitis C virus NS3/4A protease on 18 hr preincubation in chromogenic assay; format: protein-complex assay, Hepacivirus hominis
T1 sequence (D2K2A8 whole entry, the tested form may be a part): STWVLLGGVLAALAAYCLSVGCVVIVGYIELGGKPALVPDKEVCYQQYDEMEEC
T1 sequence (A3EZI9 whole entry, the tested form may be a part): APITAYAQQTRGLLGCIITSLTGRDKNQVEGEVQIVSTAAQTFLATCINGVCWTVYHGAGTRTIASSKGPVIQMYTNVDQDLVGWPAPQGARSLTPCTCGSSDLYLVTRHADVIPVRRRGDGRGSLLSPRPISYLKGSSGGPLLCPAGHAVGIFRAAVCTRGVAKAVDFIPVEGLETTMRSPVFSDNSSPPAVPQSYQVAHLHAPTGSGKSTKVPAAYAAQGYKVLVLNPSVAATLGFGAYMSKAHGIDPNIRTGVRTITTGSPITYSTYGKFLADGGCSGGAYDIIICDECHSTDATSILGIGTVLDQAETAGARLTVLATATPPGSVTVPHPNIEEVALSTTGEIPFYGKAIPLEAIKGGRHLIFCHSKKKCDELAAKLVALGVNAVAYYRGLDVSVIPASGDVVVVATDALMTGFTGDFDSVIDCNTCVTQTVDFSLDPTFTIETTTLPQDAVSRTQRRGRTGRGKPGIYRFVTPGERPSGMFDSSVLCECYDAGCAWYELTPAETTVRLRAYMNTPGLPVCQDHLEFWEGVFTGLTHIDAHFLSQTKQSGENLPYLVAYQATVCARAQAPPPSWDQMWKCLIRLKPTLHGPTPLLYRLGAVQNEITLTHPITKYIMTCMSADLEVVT
How it was run: (§1)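 Chromogenic read-out with the NS3 protease domain at 0.56 µM and synthetic 18-mer NS4A cofactor peptide at 0.8 µM. Substrate was Ac-E-D-V-V-P-C-pNO2 anilide at 1.5 mM (Km 1.85 mM). Compound was pre-incubated with enzyme for 2, 4 or 18 h before substrate addition.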

[2] = biological target: T1, Hepatitis C virus serine protease, NS3/NS4A; assay: Inhibitory concentration against hepatitis C virus NS3/4A protease on 4 hr pre-incubation in fluorogenic assay; format: protein-complex assay, Hepacivirus hominis
How it was run: (§2)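 Fluorogenic assay with full-length NS3/4A protein at 20 nM (NS3:4A 1:1). Substrate was Abz-E-D-V-V-P-C-S-M-S-(3-NO2)-Y-H at 25 µM (Km 5 µM). Compound was pre-incubated with enzyme for 4 or 18 h before substrate addition.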

[3] = biological target: T1, Hepatitis C virus serine protease, NS3/NS4A; assay: Inhibitory concentration against hepatitis C virus NS3/4A protease on 18 h pre-incubation in fluorogenic assay; format: protein-complex assay, Hepacivirus hominis; how it was run: as §2
[4] = biological target: T1, Hepatitis C virus serine protease, NS3/NS4A; assay: Inhibitory concentration against hepatitis C virus NS3/4A protease on 4 hr pre-incubation in chromogenic assay; format: protein-complex assay, Hepacivirus hominis; how it was run: as §1
[5] = biological target: T2, Hepatitis C virus serine protease, NS3/NS4A (Hepatitis C virus) (UniProt D2K2A8+A3EZI9); assay: Compound was tested for inhibition of hepatitis C virus NS3/4A protease at 100 uM 2 hr pre-incubation in chromogenic assay; format: protein-complex assay; details: Hepacivirus hominis
[6] = biological target: T2, Hepatitis C virus serine protease, NS3/NS4A (Hepatitis C virus); assay: Inhibitory concentration against hepatitis C virus NS3/4A protease on 18 h pre-incubation in chromogenic assay; format: protein-complex assay; design: concentration or dose not given beside the values; details: Hepacivirus hominis; concentration not given here; how it was run: as §1
[7] = biological target: T1, Hepatitis C virus serine protease, NS3/NS4A; assay: Inhibitory concentration against hepatitis C virus NS3/4A protease on 2 hr pre-incubation in chromogenic assay; format: protein-complex assay, Hepacivirus hominis; how it was run: as §1

Compound	IC50 [1]	IC50 [2]	IC50 [3]	IC50 [4]	inhibition [5]	inhibition [6]	IC50 [7]
CC[C@@H]1C(=O)N(C(C)=O)[C@H]2CCN(C(=O)[C@@H](NC(=O)OC(C)(C)C)C(C)C)[C@H]12	45 µM	193 µM	194 µM	88 µM			
CCC1C(=O)N(S(C)(=O)=O)[C@H]2CCN(C(=O)C(NC(=O)[C@@H](NC(=O)[C@H](CC(=O)O)NC(=O)[C@H](CCC(=O)O)NC(C)=O)C(C)C)C(C)C)[C@H]12 (single isomer, unassigned)					24%	85%	
CC[C@H]1C(=O)N(S(C)(=O)=O)[C@H]2CCN(C(=O)[C@@H](NC(=O)OC(C)(C)C)C(C)C)[C@H]12	28 µM	341 µM	172 µM	99 µM			
CCC1C(=O)N(S(C)(=O)=O)[C@H]2CCN(C(=O)[C@@H]3CCCN3C(=O)[C@@H](NC(=O)[C@H](CC(=O)O)NC(=O)[C@H](CCC(=O)O)NC(C)=O)C(C)C)[C@H]12 (stereo partly specified) (Ac-EDVP-X1)					5%	11%	
CCC1C(=O)N(S(C)(=O)=O)[C@H]2CCN(C(=O)[C@@H](NC(=O)OC(C)(C)C)C(C)C)C12 (single isomer, unassigned)	27 µM	182 µM	140 µM	62 µM	52%		
CCC1C(=O)N(S(C)(=O)=O)[C@H]2CCN(C(=O)[C@@H](NC(=O)[C@@H](NC(C)=O)C(C)C)C(C)C)[C@H]12 (stereo partly specified)					21%	45%	
CCC1C(=O)N(S(C)(=O)=O)[C@H]2CCN(C(=O)CNC(=O)[C@@H](NC(=O)[C@H](CC(=O)O)NC(=O)[C@H](CCC(=O)O)NC(C)=O)C(C)C)[C@H]12 (stereo partly specified) (Ac-EDVG-X1)					10%	24%	
CCC1C(=O)N(S(C)(=O)=O)[C@H]2CCN(C(=O)[C@@H](NC(=O)[C@@H](NC(=O)[C@H](CC(=O)O)NC(=O)[C@H](CCC(=O)O)NC(C)=O)C(C)C)C(C)C)[C@H]12 (stereo partly specified) (Ac-EDVV-X1)	19 µM	> 400 µM	284 µM	69 µM			69 µM
CC[C@@H]1C(=O)N(S(C)(=O)=O)[C@H]2CCN(C(=O)[C@@H](NC(=O)OC(C)(C)C)C(C)C)[C@H]12	22 µM			30 µM			
CC[C@H]1C(=O)N(C(C)=O)[C@H]2CCN(C(=O)[C@@H](NC(=O)OC(C)(C)C)C(C)C)[C@H]12	147 µM	216 µM	447 µM	> 400 µM			
CCC1C(=O)N(S(C)(=O)=O)[C@H]2CCN(C(=O)[C@@H](NC(=O)[C@@H](NC(=O)[C@H](CC(=O)O)NC(C)=O)C(C)C)C(C)C)[C@H]12 (stereo partly specified)					68%	94%	
CCC1C(=O)N(S(C)(=O)=O)[C@H]2CCN(C(=O)[C@@H](N)C(C)C)[C@H]12 (stereo partly specified)					11%	41%	
